These results are taken from ChEMBL document CHEMBL1145384, “Novel C-6 fluorinated acyclic side chain pyrimidine derivatives: synthesis, (1)H and (13)C NMR conformational studies, and antiviral and cytostatic evaluations” (J Med Chem, 2007).

Data set [1] relates to Human betaherpesvirus 5. Kind of data set: Antiviral activity against human cytomegalovirus AD169 in HEL cells assessed as reduction of plaque formation after 7 days. As to conditions: Human betaherpesvirus 5, AD169, HEL, 168 h. Type of data set: functional, organism-based. A digest of the protocol:
(§1)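 Confluent HEL fibroblasts infected with HCMV (Davis or AD-169) at 100 PFU per well; after 2 h adsorption, residual virus removed and medium with serial compound concentrations added (duplicate wells). Incubated 7 days; EC50 taken as concentration reducing plaque formation by 50%.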

Data set [2] relates to Human betaherpesvirus 5. Kind of data set: Antiviral activity against human cytomegalovirus Davis in HEL cells assessed as reduction of plaque formation after 7days. Type of data set: functional, organism-based. As to conditions: Human betaherpesvirus 5, Davis, 168 h. A digest of the protocol: as §1
Data set [3] deals with Human alphaherpesvirus 3. Kind of data set: Antiviral activity against thymidine kinase expressing Varicella-Zoster virus OKA assessed as reduction of plaque formation. The class given is functional, organism-based. As to conditions: Human alphaherpesvirus 3, OKA.
Data set [4] has as its system Human alphaherpesvirus 3. Kind of data set: Antiviral activity against thymidine kinase deficient Varicella-Zoster virus 07/1 assessed as reduction of plaque formation. Type of data set: functional, organism-based. The following applies: Human alphaherpesvirus 3, 07/1. In a few lines: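 Plaque reduction assay in HEL cells against TK+ (OKA) and TK- (07/1) VZV strains; virus input 100 PFU; EC50 as concentration giving 50% plaque reduction.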

The nature of data set [5]: Cytotoxicity against HEL cells assessed as cell morphology after 7 days. Type of data set: cell-based. The following applies: human. A digest of the protocol: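 Uninfected confluent HEL cultures exposed to compounds; MCC recorded as lowest concentration producing a microscopically detectable alteration of normal cell morphology at day 7.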
The nature of data set [6]: Cytotoxicity against HEL cells assessed as cell growth after 7 days. The class given is cell-based. As to conditions: human.
A further data set has as its system Human respirovirus 3. Kind of data set: Antiviral activity against parainfluenza 3 virus in Vero cells assessed as reduction of virus plaque formation after 7 days. The class given is functional, organism-based. As to conditions: Human respirovirus 3, Vero, 168 h.
Data set [7] relates to Mammalian orthoreovirus 1. Kind of data set: Antiviral activity against reovirus1 virus in Vero cells assessed as reduction of virus plaque formation after 7 days. The class given is functional, organism-based. As to conditions: Mammalian orthoreovirus 1, Vero, 168 h.
For the next data set, the system named is Sindbis virus. Kind of data set: Antiviral activity against sindbis virus in Vero cells assessed as reduction of virus plaque formation after 7 days. The class given is functional, organism-based. The following applies: 168 h.
The next data set deals with Punta Toro virus. Kind of data set: Antiviral activity against Punta Toro virus in Vero cells assessed as reduction of virus plaque formation after 7 days. The following applies: 168 h. The class given is functional, organism-based.
For the next data set, the system named is Coxsackievirus B4. Kind of data set: Antiviral activity against coxsackie B4 virus in HeLa cells assessed as reduction of virus plaque formation after 7 days. As to conditions: Enterovirus B, 168 h. Type of data set: functional, organism-based.
In another data set the test system is HEp-2. Kind of data set: Growth inhibition of Hep2 cells after 72 hrs by MTT assay. Type of data set: functional, cell-based. The following applies: Homo sapiens, HEp-2, 72 h. A digest of the protocol: (§2)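 Tumor lines grown as monolayers in DMEM with 10% FBS, 2 mM L-glutamine and penicillin. Freshly diluted compounds added, solvent tested at matching concentrations; after 72 h growth measured by MTT. IC50 obtained by linear regression of concentrations bracketing 50% growth; mean of three separate experiments.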
(In general: Tetrazolium dyes change colour on reduction, which living cells bring about.)

The next data set concerns HeLa. Kind of data set: Growth inhibition of HeLa cells after 72 hrs by MTT assay. Type of data set: functional, cell-based. As to conditions: Homo sapiens. A digest of the protocol: as §2
A further data set relates to MIA PaCa-2. Kind of data set: Growth inhibition of MiaPaCa2 cells after 72 hrs by MTT assay. The class given is functional, cell-based. As to conditions: Homo sapiens, MIA PaCa-2, 72 h. In a few lines: as §2
The subject of a further data set is SW-620. Kind of data set: Growth inhibition of SW620 cells after 72 hrs by MTT assay. The class given is functional, cell-based. As to conditions: Homo sapiens, SW-620, 72 h. A digest of the protocol: as §2
For a further data set, the system named is MCF7. Kind of data set: Growth inhibition of MCF7 cells after 72 hrs by MTT assay. The class given is functional, cell-based. The following applies: Homo sapiens, MCF7, 72 h. A digest of the protocol: as §2
Another data set deals with L1210. Kind of data set: Growth inhibition of mouse L1210 cells after 72 hrs by MTT assay. Type of data set: functional, cell-based. As to conditions: L1210, 72 h.
Data set [8] is described as follows: Growth inhibition of human Molt4/C8 cells after 72 hrs by MTT assay. The class given is functional, cell-based. As to conditions: MOLT-4, 72 h.
Another data set concerns CCRF-CEM. Kind of data set: Growth inhibition of human CEM cells after 72 hrs by MTT assay. Type of data set: functional, cell-based.
The subject of the next data set is WI-38. Kind of data set: Growth inhibition of human WI38 fibroblasts at 0.1 uM after 72 hrs by MTT assay. Type of data set: functional, cell-based.

SMILES strings stand for the structures. Calls of active or inactive are those of the source. The rule behind the calls is not given here.

For the molecule `COc1nc(CC(C)(O)c2ccc(F)cc2)c(C)c(OC)n1` (centres undefined), the EC50 is 45 µM in the data set with Human betaherpesvirus 5 [1]; 20 µM with Human betaherpesvirus 5 [2]; 80 µM in the data set with Human alphaherpesvirus 3 [3]; 45 µM with Human alphaherpesvirus 3 [4]; more than 200 µM in the data set on Human respirovirus 3; more than 200 µM in [7]. The figures for the EC50 with Sindbis virus, in the data set on Punta Toro virus and in the data set with Coxsackievirus B4 were more than 200 µM, more than 200 µM and more than 40 µM, respectively. For the same molecule, the MCC at 168 h in [5] was more than 100 µM. Moreover, the 50% cytotoxic concentration (CC50) at 168 h in [6] was more than 100 µM. The IC50 in the data set on HEp-2 is 43 µM; in the data set with HeLa it was 35 µM; with MIA PaCa-2, 65 µM; with SW-620, not below 100 µM; in the data set with MCF7, 38 µM; with L1210, 195 µM. Further, the half-maximal inhibitory concentration (IC50) in data set [8] was 144 µM; in the data set on CCRF-CEM it was 136 µM.

Regarding `COc1nc(CBr)c(Br)c(OC)n1`, the concentration for a half-maximal effect (EC50) in the data set on Human betaherpesvirus 5 [1] is more than 100 µM; with Human betaherpesvirus 5 [2], more than 100 µM; with Human alphaherpesvirus 3 [3] it was more than 100 µM; in the data set with Human alphaherpesvirus 3 [4], more than 100 µM; with Human respirovirus 3 it was more than 8 µM; in data set [7], more than 8 µM. Further, the results for the EC50 with Sindbis virus, in the data set on Punta Toro virus and with Coxsackievirus B4 were more than 8 µM, more than 8 µM and more than 40 µM, respectively. Besides, the MCC at 168 h in data set [5] is more than 100 µM. Moreover, in [6], the cytotoxic concentration (CC50) at 168 h was found to be 38.7 µM. Moreover, the half-maximal inhibitory concentration (IC50) in the data set on HEp-2 amounted to 7 µM; in the data set on HeLa, 18 µM; in the data set on MIA PaCa-2 it was 2 µM; with SW-620, 1 µM; with MCF7 it was 8 µM; in the data set on L1210, 38 µM. Besides, the IC50 in data set [8] is 97 µM; with CCRF-CEM, 28 µM. The result in the data set with WI-38 was inactive.

By EC50 is commonly meant the concentration needed to bring the measured effect to its halfway point. For orientation: CC50 means the concentration at which the toxic effect on the cells reaches its halfway point. The term IC50 denotes the point on the concentration scale where inhibition reaches its midpoint.
